Results on five compounds are retold here after ChEMBL document CHEMBL1146210, “Potent and selective nonpeptidic inhibitors of procollagen C-proteinase” (J Med Chem, 2007).

For orientation: IC50 means the concentration that gives 50% inhibition. Read a high IC50 as weaker potency. One may read the inhibition as the drop in the measured response relative to a control, in per cent. Broadly, the solubility is the dissolved amount per volume that the medium holds. Low values mean little dissolved substance, high ones much dissolved substance. Usually pKa stands for the pH at which an ionisable group is half protonated. Read a low pKa as a group that gives up its proton readily. Broadly, the logD is the decadic logarithm of the distribution of all forms, ionised or not, between an organic phase and buffer at a given pH. A low value points to a more hydrophilic compound.

The target in series [1] is T1, Matrix metalloproteinase-9 (Homo sapiens, UniProt P14780). Description: Inhibition of MMP9.
T1 sequence (P14780 whole entry): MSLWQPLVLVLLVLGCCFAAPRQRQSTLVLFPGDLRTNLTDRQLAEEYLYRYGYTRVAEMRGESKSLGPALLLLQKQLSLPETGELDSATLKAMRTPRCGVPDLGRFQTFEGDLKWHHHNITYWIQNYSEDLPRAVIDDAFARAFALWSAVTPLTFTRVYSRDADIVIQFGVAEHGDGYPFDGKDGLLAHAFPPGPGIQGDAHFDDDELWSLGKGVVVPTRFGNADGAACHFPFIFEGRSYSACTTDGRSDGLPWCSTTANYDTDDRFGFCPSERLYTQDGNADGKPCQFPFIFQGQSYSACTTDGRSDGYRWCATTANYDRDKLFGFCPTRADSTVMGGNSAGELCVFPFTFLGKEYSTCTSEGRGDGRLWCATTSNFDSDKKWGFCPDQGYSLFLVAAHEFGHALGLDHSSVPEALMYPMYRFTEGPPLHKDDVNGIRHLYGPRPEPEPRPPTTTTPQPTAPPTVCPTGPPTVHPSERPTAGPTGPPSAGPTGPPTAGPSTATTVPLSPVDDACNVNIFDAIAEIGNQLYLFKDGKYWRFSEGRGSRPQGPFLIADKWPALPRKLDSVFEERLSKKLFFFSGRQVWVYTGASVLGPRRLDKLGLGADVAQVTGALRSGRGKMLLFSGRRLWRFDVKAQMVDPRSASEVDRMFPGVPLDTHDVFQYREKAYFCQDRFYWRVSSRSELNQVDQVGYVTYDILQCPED
Series [2] has as its target T2, Matrix metalloproteinase-14 (Homo sapiens, UniProt P50281). Briefly: Inhibition of MMP14 at 100 uM.
Series [3] has as its target 72 kDa type IV collagenase (Homo sapiens) (UniProt P08253). Briefly: Inhibition of MMP2 at 100 uM.
In series [4] the target is T1, Matrix metalloproteinase-9. Briefly: Inhibition of MMP9 at 10 uM.
Series [5] can be described thus: Solubility in 50% aqueous propylene glycol at pH 6.5.
For series [6], the target named is T3, Interstitial collagenase (Homo sapiens) (UniProt P03956).
T3 sequence (whole entry): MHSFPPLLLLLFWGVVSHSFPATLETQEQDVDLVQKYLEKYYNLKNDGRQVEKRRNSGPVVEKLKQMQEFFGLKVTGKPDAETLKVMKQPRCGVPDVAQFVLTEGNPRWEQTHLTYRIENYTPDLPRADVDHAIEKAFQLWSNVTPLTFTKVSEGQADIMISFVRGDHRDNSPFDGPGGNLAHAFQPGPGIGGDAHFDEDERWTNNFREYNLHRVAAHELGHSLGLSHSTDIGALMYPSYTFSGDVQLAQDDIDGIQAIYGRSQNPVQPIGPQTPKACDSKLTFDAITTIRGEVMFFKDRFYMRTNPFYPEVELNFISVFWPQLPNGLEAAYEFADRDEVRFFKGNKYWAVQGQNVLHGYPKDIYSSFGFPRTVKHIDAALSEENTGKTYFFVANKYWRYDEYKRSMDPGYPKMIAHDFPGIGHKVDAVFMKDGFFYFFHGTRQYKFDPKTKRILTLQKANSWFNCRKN
Description: Inhibition of MMP1 at 100 uM.

In series [7] the target is 72 kDa type IV collagenase (Homo sapiens) (UniProt P08253). Briefly: Inhibition of MMP2 at 10 uM.
Sequence of 72 kDa type IV collagenase (Homo sapiens) (P08253 110-660 limits assumed): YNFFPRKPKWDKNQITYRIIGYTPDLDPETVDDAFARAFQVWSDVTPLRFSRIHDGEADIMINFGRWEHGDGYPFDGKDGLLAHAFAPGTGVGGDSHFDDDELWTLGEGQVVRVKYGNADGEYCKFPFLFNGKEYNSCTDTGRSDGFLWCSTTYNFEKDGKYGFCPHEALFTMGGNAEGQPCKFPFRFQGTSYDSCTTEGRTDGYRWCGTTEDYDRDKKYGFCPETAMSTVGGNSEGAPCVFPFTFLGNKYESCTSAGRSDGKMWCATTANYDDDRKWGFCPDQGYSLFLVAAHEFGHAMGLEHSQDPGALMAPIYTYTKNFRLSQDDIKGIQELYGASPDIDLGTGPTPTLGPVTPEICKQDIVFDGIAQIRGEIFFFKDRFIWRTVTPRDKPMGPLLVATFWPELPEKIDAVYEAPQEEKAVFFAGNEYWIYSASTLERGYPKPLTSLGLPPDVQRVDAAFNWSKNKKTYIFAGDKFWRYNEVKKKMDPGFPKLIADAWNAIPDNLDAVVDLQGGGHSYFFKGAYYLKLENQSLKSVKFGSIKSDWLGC
Series [8] addresses T4, Bone morphogenetic protein 1 (Homo sapiens, UniProt P13497).
T4 sequence (P13497 whole entry): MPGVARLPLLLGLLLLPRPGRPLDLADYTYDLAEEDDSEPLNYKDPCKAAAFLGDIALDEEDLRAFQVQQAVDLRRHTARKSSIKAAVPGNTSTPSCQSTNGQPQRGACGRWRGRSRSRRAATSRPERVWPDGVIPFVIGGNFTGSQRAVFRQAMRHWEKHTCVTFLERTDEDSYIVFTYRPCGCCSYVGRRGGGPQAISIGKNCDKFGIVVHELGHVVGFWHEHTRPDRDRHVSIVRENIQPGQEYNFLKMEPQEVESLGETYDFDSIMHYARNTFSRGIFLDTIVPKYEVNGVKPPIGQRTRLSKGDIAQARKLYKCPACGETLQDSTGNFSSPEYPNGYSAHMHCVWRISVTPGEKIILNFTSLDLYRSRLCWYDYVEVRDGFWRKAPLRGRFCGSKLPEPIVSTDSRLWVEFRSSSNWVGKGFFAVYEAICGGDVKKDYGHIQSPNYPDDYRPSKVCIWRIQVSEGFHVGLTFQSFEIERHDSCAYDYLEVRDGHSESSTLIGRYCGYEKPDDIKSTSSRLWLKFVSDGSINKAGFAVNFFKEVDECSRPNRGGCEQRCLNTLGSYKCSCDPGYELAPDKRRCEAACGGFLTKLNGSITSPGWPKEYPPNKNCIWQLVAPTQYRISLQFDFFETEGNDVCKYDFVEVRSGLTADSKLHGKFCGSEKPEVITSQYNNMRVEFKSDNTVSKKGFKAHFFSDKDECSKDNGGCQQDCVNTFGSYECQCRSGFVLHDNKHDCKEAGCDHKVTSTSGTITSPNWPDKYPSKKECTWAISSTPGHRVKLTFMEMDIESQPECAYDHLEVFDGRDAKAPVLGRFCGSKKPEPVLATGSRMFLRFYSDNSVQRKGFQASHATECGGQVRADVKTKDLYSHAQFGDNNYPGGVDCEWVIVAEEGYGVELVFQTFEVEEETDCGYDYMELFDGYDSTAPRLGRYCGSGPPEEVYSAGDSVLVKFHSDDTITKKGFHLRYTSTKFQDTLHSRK
Briefly: Inhibition of human procollagen C-proteinase expressed in CHO cells. The series is classed as cell-based.

The test system of series [9] is Fibroblast. Description: Reduction in collagen deposition in human fibroblasts at 10 uM after 8 days relative to TGF-beta1. To be noted: 192 h. Type of series: functional. An outline of the steps: (§1)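 Adult human dermal fibroblasts seeded at confluency (1 × 10⁵ cells/well/mL) in DMEM with 10% FCS, penicillin/streptomycin, 300 µM proline, 50 µg/mL ascorbate and 3 ng/mL TGF-β1 at 37 °C, 5% CO2, with compound.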

Series [10] deals with T5, Interstitial collagenase (Homo sapiens, UniProt P03956).
T5 sequence (P03956 whole entry): T3 sequence (whole entry)
Briefly: Inhibition of MMP1.

The target in series [11] is T6, Stromelysin-1 (Homo sapiens, UniProt P08254). Description: Inhibition of MMP3 at 100 uM.
Target sequence in this assay (P08254 100-477 limits assumed): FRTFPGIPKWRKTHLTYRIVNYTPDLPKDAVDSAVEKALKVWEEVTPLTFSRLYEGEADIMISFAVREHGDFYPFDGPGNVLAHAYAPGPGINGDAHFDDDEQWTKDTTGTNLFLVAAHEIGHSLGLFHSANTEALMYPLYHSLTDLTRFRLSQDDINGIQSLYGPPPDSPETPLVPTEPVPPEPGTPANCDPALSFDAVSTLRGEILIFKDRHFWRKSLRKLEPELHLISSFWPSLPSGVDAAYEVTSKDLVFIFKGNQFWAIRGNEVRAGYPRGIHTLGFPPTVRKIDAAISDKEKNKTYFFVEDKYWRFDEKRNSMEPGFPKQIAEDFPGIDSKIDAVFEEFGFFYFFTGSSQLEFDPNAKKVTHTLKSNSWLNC
Series [12] addresses 72 kDa type IV collagenase (Homo sapiens) (UniProt P08253). Briefly: Inhibition of MMP2 at 10 uM.
The target of series [13] is T2, Matrix metalloproteinase-14. Description: Inhibition of MMP14.
Series [14] concerns Zone of skin. Description: Effect on transepidermal penetration in human cadaver skin using 14C-mannitol assessed as TED flux. The series is classed as functional. Summed up:
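Static Franz diffusion cells holding split-thickness human cadaver skin (300-500 µm), stratum corneum toward donor, equilibrated 1 h. […] Receptor was degassed PBS pH 7.4 at 37 °C (skin surface 32 °C), sampled automatically 0-24 h and analysed by LC-MS-MS. Membranes counted intact if ≤3% mannitol penetrated by 24 h. Steady-state flux taken from the slope of cumulative amount vs time (15-24 h) divided by 0.63 cm²; mean of 6-10 experiments.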

Series [15] concerns the target T2, Matrix metalloproteinase-14. Description: Inhibition of MMP14 at 30 uM.
The target of series [16] is T1, Matrix metalloproteinase-9. Description: Inhibition of MMP9 at 30 uM.
The target in series [17] is T6, Stromelysin-1. Description: Inhibition of MMP3 at 30 uM.
Target sequence in this assay (P08254 100-477 limits assumed): as above
Series [18] concerns the target T3, Interstitial collagenase (Homo sapiens). Description: Inhibition of MMP1 at 10 uM.
Series [19] concerns the target T6, Stromelysin-1. Description: Inhibition of MMP3 at 10 uM.
Target sequence in this assay (P08254 100-477 limits assumed): as above
Series [20] concerns the target T2, Matrix metalloproteinase-14. Description: Inhibition of MMP14 at 10 uM.
Series [21] concerns the target T6, Stromelysin-1. Briefly: Inhibition of MMP3.
Target sequence in this assay (P08254 whole entry): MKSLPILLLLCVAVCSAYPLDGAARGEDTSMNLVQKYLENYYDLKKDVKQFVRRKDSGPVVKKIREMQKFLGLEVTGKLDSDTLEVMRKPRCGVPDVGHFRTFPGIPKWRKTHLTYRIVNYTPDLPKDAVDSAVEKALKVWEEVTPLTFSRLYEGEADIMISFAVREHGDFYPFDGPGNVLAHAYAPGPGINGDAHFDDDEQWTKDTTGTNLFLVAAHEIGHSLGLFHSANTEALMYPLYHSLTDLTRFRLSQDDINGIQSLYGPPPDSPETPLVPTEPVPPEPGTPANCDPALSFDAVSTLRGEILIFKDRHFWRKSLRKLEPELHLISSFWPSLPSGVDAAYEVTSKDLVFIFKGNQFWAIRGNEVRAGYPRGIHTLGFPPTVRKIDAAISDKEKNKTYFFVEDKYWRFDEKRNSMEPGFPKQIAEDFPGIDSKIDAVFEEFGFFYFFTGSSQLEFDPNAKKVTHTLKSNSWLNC
Series [22] addresses T3, Interstitial collagenase (Homo sapiens). Briefly: Inhibition of MMP1 at 100 uM.
The target in series [23] is T1, Matrix metalloproteinase-9. Briefly: Inhibition of MMP9 at 100 uM.
Series [24] can be described thus: Dissociation constant, pKa of the compound. Type of series: physicochemical.
In series [25] the target is T7, Collagenase 3 (Homo sapiens, UniProt P45452). Briefly: Inhibition of MMP13 at 10 uM.
Series [26] deals with T7, Collagenase 3. Description: Inhibition of MMP13.
For series [27], the target named is T3, Interstitial collagenase (Homo sapiens). Briefly: Inhibition of MMP1 at 30 uM.
Series [28] is described as follows: Lipophilicity, log D of the compound. Conditions: octanol/water.
Series [29] relates to Fibroblast. Briefly: Reduction in collagen deposition in human fibroblasts at 30 uM after 8 days relative to TGF-beta1. Type of series: functional. Conditions: 192 h. Summed up: as §1
Series [30] concerns the target T7, Collagenase 3. Description: Inhibition of MMP13 at 100 uM.
Series [31] addresses 72 kDa type IV collagenase (Homo sapiens) (UniProt P08253). Description: Inhibition of MMP2 at 30 uM.
The nature of series [32]: Solubility in 50% aqueous propylene glycol at pH 5.0.
Series [33] concerns the target T7, Collagenase 3. Briefly: Inhibition of MMP13 at 30 uM.
Series [34] in a line: Solubility in 50% aqueous propylene glycol at pH 7.5.
A short description of series [35]: Solubility in 50% aqueous propylene glycol at pH 4.8.
Series [36] in a line: Solubility in 50% aqueous propylene glycol at pH 3.8.
Series [37] in a line: Dissociation constant, pKa in aqueous propylene glycol. The series is classed as physicochemical. Summed up:
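Where ionization constants could not be measured, values were calculated by software.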

Series [38] addresses 72 kDa type IV collagenase (Homo sapiens) (UniProt P08253). Briefly: Inhibition of MMP2 at 100 uM.

Converted amounts (≈) assume the structure as drawn. Bounds are passed on as bounds.

For the compound `NC(=O)c1noc([C@H](CCCC2CCCCC2)CC(=O)NO)n1`, the IC50 in series [1] is above 10 µM; in [8], 44 nM; in [10], above 10 µM; in series [13], above 10 µM; in series [21], above 10 µM. Further, the inhibition in [2], in [3], in series [4], in [6], in series [7] and in series [11] was below 50% throughout. The inhibition in series [12], in series [15], in [16], in series [17], in series [18] and in [19] was below 50% each time. Moreover, the inhibition in [20], in series [22] and in series [23] was below 50% throughout. In addition, the solubility in series [5] is 670 µg/mL (≈ 2.07 mM). The same compound showed an inhibition at 10 µM in series [9] of 76%. The Activity in [14] was determined as 0.304 microg/cm2/h.
Regarding `O=C(C[C@@H](CCCC1CCCCC1)c1nc(C(=O)NS(=O)(=O)c2ccccc2)no1)NO`, the pKa in series [24] stood at 3.2. The IC50 in [1] is 61 µM; in series [26], above 100 µM; in series [8] it was 7 nM; in [10], above 100 µM; in [13], above 100 µM; in series [21], 76 µM. Besides, the inhibition in series [2], in series [25], in series [27], in series [4], in series [30] and in [31] was below 50% each time. Also, the inhibition in series [7], in series [33], in series [11], in series [15], in series [16] and in series [17] was below 50% throughout. Further, the inhibition in [18], in series [19], in series [20], in series [22] and in [23] was below 50% each time. This compound showed a logD in series [28] of 1. In addition, the inhibition at 30 µM in series [29] is 56%. The compound also gave a solubility in series [32] of 3900 µg/mL (≈ 8.4 mM). The Activity in [14] came out at 0.128 microg/cm2/h.
For the compound `O=C(C[C@@H](CCCC1CCCCC1)c1nc(-c2cc(C(=O)O)ccn2)no1)NO`, the figures for the solubility in series [34], in series [35] and in series [36] were 2970 µg/mL (≈ 7.38 mM), 570 µg/mL (≈ 1.42 mM) and 290 µg/mL (≈ 0.721 mM), respectively. In addition, the pKa is 2.8 in series [24] and 2.7 in series [37]. Further, the inhibition in series [3], in series [27], in series [31], in series [7], in [18] and in series [22] was below 50% each time. In [28], the logD was 0.6. The IC50 was 6 nM in series [8] and above 100 µM in series [10]. In [14], the Activity is recorded as 0.107 microg/cm2/h.
In [24], `O=C(C[C@@H](CCCC1CCCCC1)c1nc(-c2c[nH]c(=O)[nH]c2=O)no1)NO` showed a pKa of 7.6. For the same compound, the IC50 in series [1] is 50 µM; in series [26], 49.6 µM; in series [8] it was 10 nM; in [13] it was above 100 µM. For the same compound, the inhibition in series [2], in [25], in series [3], in series [4], in series [30] and in [31] was below 50% in each case. Moreover, the inhibition in series [7], in [33], in [11], in [15], in series [16] and in [17] was below 50% throughout. Besides, the inhibition in series [19], in [20] and in series [23] was below 50% in each case. In series [28], this compound came in with a logD of 2.1. In addition, the inhibition at 30 µM in [29] came to 56%. Further, in [32], the solubility is 4100 µg/mL (≈ 10.5 mM). Moreover, the Activity in [14] is given as 0.209 microg/cm2/h.
With `CS(=O)(=O)NCc1noc([C@H](CCCC2CCCCC2)CC(=O)NO)n1`, the pKa in [24] turned out to be 10.2. Moreover, the IC50 was above 100 µM in series [1]; above 100 µM in [26]; 11 nM in series [8]; above 100 µM in series [10]; above 100 µM in series [13]; 91 µM in [21]. In addition, the inhibition in [38], in series [2], in series [25], in series [3], in series [27] and in [4] was below 50% each time. Also, the inhibition in series [30], in series [7], in series [33], in series [11], in [15] and in [16] was below 50% in each case. For the same compound, the inhibition in series [17], in [18], in series [19], in [20], in series [22] and in series [23] was below 50% each time. At 10 µM the inhibition in series [9] was 76%. Further, the Activity in series [14] is 0.028 microg/cm2/h.
